# Results: ChEMBL document CHEMBL4138194, “Synthesis of unprecedented steroidal spiro heterocycles as potential antiproliferative drugs” (Eur J Med Chem, 2018)
# Tests used:
# T47D = experiment: Antiproliferative activity against human T47D cells after 48 hrs by SRB assay; format: functional
# How it was run: (§1)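 Plated at 5 000 cells/well, per doubling time. Compounds were dissolved in DMSO at 400× the maximum final concentration and tested in triplicate between 1 and 100 µM for 48 h, beginning day 1 after plating, with 0.25% v/v DMSO as control. Cells were then TCA-fixed for 60 min at 4 °C and SRB-stained. Background-corrected OD was read at 530 nm, and percentage growth was derived against untreated control from start and end OD (NCI formulas).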
# WiDr = experiment: Antiproliferative activity against human WiDr cells after 48 hrs by SRB assay; format: functional; how it was run: as §1
# HBL-100 = experiment: Antiproliferative activity against human HBL100 cells after 48 hrs by SRB assay; format: functional; settings: HBL-100, 48 h
# How it was run: (§2)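 Seeded at 2 500 cells/well, per doubling time. Compounds were dissolved in DMSO at 400× the top test concentration and tested in triplicate at dilutions spanning 1–100 µM, starting day 1 after plating, with 0.25% v/v DMSO as control. After 48 h, cells were fixed with cold TCA for 60 min at 4 °C, then SRB-stained. Background-corrected OD was read at 530 nm, and percentage growth was calculated against untreated cells using T0 and end-point OD (NCI formulas).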
# SW1573 = experiment: Antiproliferative activity against human SW1573 cells after 48 hrs by SRB assay; format: functional; settings: SW1573, 48 h; how it was run: as §2
# A549 = experiment: Antiproliferative activity against human A549 cells after 48 hrs by SRB assay; format: functional; settings: A549, 48 h; how it was run: as §2
# HeLa = experiment: Antiproliferative activity against human HeLa cells after 48 hrs by SRB assay; format: functional; how it was run: as §2
# [1] = Cytotoxicity against human hTERT-BJ cells assessed as cell growth inhibition after 48 hrs SRB assay; format: cell-based
# How it was run: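 BJ-hTert cells were seeded at 10 000/well and exposed from day 1 for 48 h to compounds in triplicate across 1–100 µM. DMSO stocks were 400× the top concentration, with a 0.25% v/v DMSO control. Cells were fixed with ice-cold TCA for 60 min at 4 °C and SRB-stained. Background-corrected OD was read at 530 nm, and percentage growth was computed relative to untreated cells using T0 and final OD (NCI formulas).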
SMILES,GI50 (T47D),GI50 (WiDr),GI50 (HBL-100),GI50 (SW1573),GI50 (A549),GI50 (HeLa),GI50 at 48 h [1]
CCCCNC(=S)NC[C@]1(O)CC[C@H]2[C@@H]3CC[C@H]4C[C@@H](O)CC[C@]4(C)[C@H]3CC[C@@]21C,5.8 µM,4.5 µM,13 µM,9.4 µM,12 µM,14 µM,
COC(=O)NC[C@]1(O)CC[C@H]2[C@@H]3CCc4cc(O)ccc4[C@H]3CC[C@@]21C,4.3 µM,4.9 µM,4 µM,5.9 µM,6.8 µM,3.5 µM,
C[C@]12CC[C@@H]3c4ccc(O)cc4CC[C@H]3[C@@H]1CC[C@@]21CN=C(Nc2ccccc2)O1,2.6 µM,2.6 µM,4.4 µM,3.4 µM,2.6 µM,3.3 µM,1.4 µM
C[C@]12CC[C@H](O)C[C@@H]1CC[C@@H]1[C@@H]2CC[C@@]2(C)[C@H]1CC[C@@]21CNC(=O)O1,4.5 µM,3.8 µM,10 µM,6 µM,3.7 µM,4 µM,< 1 µM
CCCCNC1=NC[C@@]2(CC[C@H]3[C@@H]4CC[C@H]5C[C@@H](O)CC[C@]5(C)[C@H]4CC[C@@]32C)O1,1.2 µM,0.87 µM,2.1 µM,1.2 µM,1.4 µM,1.6 µM,< 1 µM
C[C@]12CC[C@@H]3c4ccc(OCc5ccccc5)cc4CC[C@H]3[C@@H]1CC[C@@]2(O)CN=[N+]=[N-],4.1 µM,2.4 µM,22 µM,29 µM,13 µM,2.9 µM,
C[C@]12CC[C@H](O)C[C@@H]1CC[C@@H]1[C@@H]2CC[C@@]2(C)[C@H]1CC[C@@]2(O)CN=[N+]=[N-],> 100 µM,> 100 µM,> 100 µM,> 100 µM,> 100 µM,> 100 µM,
C[C@]12CC[C@H](O)C[C@@H]1CC[C@@H]1[C@@H]2CC[C@@]2(C)[C@H]1CC[C@@]2(O)CNC(=S)NC1CCCCC1,18 µM,18 µM,18 µM,15 µM,16 µM,21 µM,
C[C@]12CC[C@@H]3c4ccc(O)cc4CC[C@H]3[C@@H]1CC[C@@]2(O)CNC(=S)NC1CCCCC1,3.9 µM,2.8 µM,5.1 µM,14 µM,4.5 µM,3.3 µM,
C[C@]12CC[C@@H]3c4ccc(O)cc4CC[C@H]3[C@@H]1CC[C@@]2(O)CNC(=S)Nc1ccccc1,5.7 µM,4.5 µM,15 µM,21 µM,9.8 µM,6.3 µM,
COC(=O)NC[C@]1(O)CC[C@H]2[C@@H]3CC[C@H]4C[C@@H](O)CC[C@]4(C)[C@H]3CC[C@@]21C,41 µM,39 µM,99 µM,92 µM,38 µM,70 µM,
C[C@]12CC[C@H](O)C[C@@H]1CC[C@@H]1[C@@H]2CC[C@@]2(C)[C@H]1CC[C@@]2(O)CNC(=S)Nc1ccccc1,34 µM,17 µM,27 µM,27 µM,29 µM,27 µM,
C[C@]12CC[C@@H]3c4ccc(O)cc4CC[C@H]3[C@@H]1CC[C@@]21CNC(=O)O1,4.4 µM,9.2 µM,6.3 µM,18 µM,5.4 µM,1.3 µM,
C[C@]12CC[C@@H]3c4ccc(O)cc4CC[C@H]3[C@@H]1CC[C@@]21CN=C(NC2CCCCC2)O1,0.71 µM,0.34 µM,1.5 µM,1.5 µM,1.1 µM,1.3 µM,< 1 µM
C[C@]12CC[C@H](O)C[C@@H]1CC[C@@H]1[C@@H]2CC[C@@]2(C)[C@H]1CC[C@@]2(O)CN,21 µM,25 µM,20 µM,19 µM,17 µM,22 µM,
C[C@]12CC[C@H](O)C[C@@H]1CC[C@@H]1[C@@H]2CC[C@@]2(C)[C@H]1CC[C@@]21CN=C(NC2CCCCC2)O1,1.2 µM,0.96 µM,2 µM,1.5 µM,1.5 µM,1.6 µM,1.2 µM
C[C@]12CC[C@@H]3c4ccc(O)cc4CC[C@H]3[C@@H]1CC[C@@]2(O)CN,30 µM,22 µM,34 µM,43 µM,39 µM,27 µM,
CCCCNC(=S)NC[C@]1(O)CC[C@H]2[C@@H]3CCc4cc(O)ccc4[C@H]3CC[C@@]21C,3.9 µM,4.4 µM,7.2 µM,15 µM,4.8 µM,4.2 µM,
CCCCNC1=NC[C@@]2(CC[C@H]3[C@@H]4CCc5cc(O)ccc5[C@H]4CC[C@@]32C)O1,0.45 µM,0.34 µM,2.9 µM,2.2 µM,1.4 µM,2.1 µM,< 1 µM
C[C@]12CC[C@H](O)CC1=CC[C@@H]1[C@@H]2CC[C@]2(C)C(c3cccnc3)=CC[C@@H]12 [ABIRATERONE],24 µM,42 µM,> 100 µM,85 µM,95 µM,7.9 µM,4.5 µM
C[C@]12CC[C@H](O)CC1=CC[C@@H]1[C@@H]2CC[C@]2(C)C(n3cnc4ccccc43)=CC[C@@H]12 [GALETERONE],2.1 µM,2.7 µM,10 µM,3.9 µM,3.9 µM,5.3 µM,5 µM
